{"source": "ChEMBL document CHEMBL1122132", "about": "“Synthesis, 470-MHz 1H NMR spectra, and activity of delactonized derivatives of the anticancer drug etoposide” (1982)", "assay_type_in_all_cases": "functional", "key": {"L1210 [1]": {"test_system": "L1210", "assay": "In vitro cytotoxic activity tested in mouse leukemia L1210 cells at a dose of 50.0 ug/mL", "conditions": "read-out: Survival", "method_in_brief": "(§1)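 Continuous mouse L1210 leukemia cell line exposed to 0.5, 5.0 or 50.0 μg/mL in a soft agar clonogenic assay. Colony survival is expressed as % of untreated control, with control set at 100.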"}, "Mus musculus [2]": {"test_system": "Mus musculus", "assay": "Percent increase in life span of mouse leukemia L1210 system at a dose of 30 mg/kg"}, "Mus musculus [3]": {"test_system": "Mus musculus", "assay": "Percent increase in life span of mouse leukemia L1210 system at a dose of 45 mg/kg"}, "Mus musculus [4]": {"test_system": "Mus musculus", "assay": "Percent increase in life span of mouse leukemia L1210 system at a dose of 60 mg/kg"}, "L1210 [5]": {"test_system": "L1210", "assay": "In vitro cytotoxic activity tested in mouse leukemia L1210 cells at a dose of 5.0 ug/mL", "conditions": "read-out: Survival", "method_in_brief": "as §1"}, "L1210 [6]": {"test_system": "L1210", "assay": "In vitro cytotoxic activity tested in mouse leukemia L1210 cells at a dose of 0.5 ug/mL", "conditions": "read-out: Survival", "method_in_brief": "as §1"}}}
{"smiles": "COc1cc([C@@H]2c3cc4c(cc3[C@@H](O[C@@H]3O[C@@H]5CO[C@@H](C)O[C@H]5[C@H](O)[C@H]3O)[C@@H](CO)[C@@H]2CO)OCO4)cc(OC)c1O", "values": [{"measurement": "viability at 50 µg/mL", "setting": "L1210 [1]", "result": 43, "unit": "%"}, {"measurement": "ILS at 30 mg/kg", "setting": "Mus musculus [2]", "result": 0, "unit": "%"}, {"measurement": "ILS at 45 mg/kg", "setting": "Mus musculus [3]", "result": 0, "unit": "%"}, {"measurement": "ILS at 60 mg/kg", "setting": "Mus musculus [4]", "result": 5, "unit": "%"}, {"measurement": "viability at 5 µg/mL", "setting": "L1210 [5]", "result": 221, "unit": "%"}]}
{"smiles": "COc1cc([C@@H]2c3cc4c(cc3[C@@H](O[C@@H]3O[C@@H]5CO[C@@H](C)O[C@H]5[C@H](O)[C@H]3O)[C@H]3COC[C@H]23)OCO4)cc(OC)c1O", "values": [{"measurement": "viability at 0.5 µg/mL", "setting": "L1210 [6]", "result": 165, "unit": "%"}, {"measurement": "viability at 50 µg/mL", "setting": "L1210 [1]", "result": 0, "unit": "%"}, {"measurement": "ILS at 30 mg/kg", "setting": "Mus musculus [2]", "result": 10, "unit": "%"}, {"measurement": "ILS at 45 mg/kg", "setting": "Mus musculus [3]", "result": 25, "unit": "%"}, {"measurement": "ILS at 60 mg/kg", "setting": "Mus musculus [4]", "result": 30, "unit": "%"}, {"measurement": "viability at 5 µg/mL", "setting": "L1210 [5]", "result": 0, "unit": "%"}]}
{"smiles": "COc1cc([C@@H]2c3cc4c(cc3[C@@H](O[C@@H]3O[C@@H]5CO[C@@H](C)O[C@H]5[C@H](O)[C@H]3O)[C@H]3COC(=O)[C@H]23)OCO4)cc(OC)c1O", "note": "[ETOPOSIDE]", "values": [{"measurement": "viability at 0.5 µg/mL", "setting": "L1210 [6]", "result": 0, "unit": "%"}, {"measurement": "viability at 50 µg/mL", "setting": "L1210 [1]", "result": 0, "unit": "%"}, {"measurement": "ILS at 30 mg/kg", "setting": "Mus musculus [2]", "result": 110, "unit": "%"}, {"measurement": "ILS at 60 mg/kg", "setting": "Mus musculus [4]", "result": 103, "unit": "%"}, {"measurement": "viability at 5 µg/mL", "setting": "L1210 [5]", "result": 1, "unit": "%"}]}
